ChEMBL document CHEMBL1122124, “Synthesis and immunoadjuvant activities of 2-acetamido-5-O-acetyl-6-O-acyl-2-deoxy-3-O-[(R)-2-propionyl-L-alanyl-D- isoglutamine]-D-glucofuranoses as potential prodrug forms of 6-O-Acyl Derivatives of N-acetylmuramyl dipeptide” (1982)

Assays:
Assay type in all cases: functional
Mus musculus [1] = species on record: Mus musculus; experiment: Tested for antibody response of mice injected with Bovine serum Albumin(BSA) at 50 ug/dose in experiment 4
Mus musculus [2] = species on record: Mus musculus; experiment: Tested for antibody response of mice injected with Bovine serum Albumin(BSA) at 50 ug/dose in experiment 5
Mus musculus [3] = species on record: Mus musculus; experiment: Tested for antibody response of mice injected with Bovine serum Albumin(BSA) at 50 ug/dose in experiment 2
In short: (§1)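 Female ICR/Ha mice, 5–6 weeks old, groups of six, given one subcutaneous injection between the shoulders of 0.25 mL PBS containing 100 μg BSA monomer plus analogue (dissolved or sonicated). Boosted at day 21 with 100 μg BSA alone, bled at day 31. Anti-BSA passive hemagglutination was run on sheep-RBC-adsorbed sera with twofold dilutions on BSA-coated sheep cells. Result is the group geometric mean reciprocal titer.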

Mus musculus [4] = species on record: Mus musculus; experiment: Tested for antibody response of mice injected with Bovine serum Albumin(BSA) at 50 ug/dose in experiment 1; in short: as §1
Mus musculus [5] = species on record: Mus musculus; experiment: Tested for antibody response of mice injected with Bovine serum Albumin(BSA) at 50 ug/dose in experiment 3; in short: as §1
Mus musculus [6] = species on record: Mus musculus; experiment: Tested for antibody response of mice injected with Bovine serum Albumin(BSA) at 5 ug/dose in experiment 5; in short: as §1
Mus musculus [7] = species on record: Mus musculus; experiment: Tested for antibody response of mice injected with Bovine serum Albumin(BSA) at 5 ug/dose in experiment 1
Mus musculus [8] = species on record: Mus musculus; experiment: Tested for antibody response of mice injected with Bovine serum Albumin(BSA) at 50 ug/dose in experiment 6
Mus musculus [9] = species on record: Mus musculus; experiment: Tested for antibody response of mice injected with Bovine serum Albumin(BSA) at 5 ug/dose in experiment 6; in short: as §1
Mus musculus [10] = species on record: Mus musculus; experiment: Tested for antibody response in mice injected with various Hepatitis B Vaccine at 50 ug/dose in experiment 1
In short: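 Female 5-week-old ICR mice, groups of 20, injected subcutaneously with 0.5 mL holding 1.25 μg aqueous hepatitis B vaccine (plasma-derived) mixed with 50 μg analogue in PBS (pH 7.5). Controls were aqueous vaccine alone and alum-adsorbed vaccine at 1.25 μg. Mice bled from vena cava at 6 weeks. Anti-HBs measured by radioimmunoassay; geometric mean titer reported as reciprocal serum dilution, plus responder count.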

CC(=O)N[C@H]1C(O)O[C@H](CO)[C@@H](O)[C@@H]1O[C@H](C)C(=O)N[C@@H](C)C(=O)N[C@H](CCC(=O)O)C(N)=O (stereo not given in full) [MURAMYL DIPEPTIDE]
Geometric mean (Mus musculus [1]): 1536 | Geometric mean (Mus musculus [2]): 28.26 | Geometric mean (Mus musculus [3]): 215.51 | Geometric mean (Mus musculus [4]): 592.21 | Geometric mean (Mus musculus [5]): 241.9 | Geometric mean (Mus musculus [6]): <3 | Geometric mean (Mus musculus [7]): 28.12 | Geometric mean (Mus musculus [8]): 179.14

CCCCCCCCCCCCCCCCCCCCCC(=O)OC(C)(C)C(=O)OCC1OC(O)C(NC(C)=O)C(O[C@H](C)C(=O)N[C@@H](C)C(=O)NC(CCC(=O)O)C(N)=O)C1O (stereo not given in full)
Geometric mean (Mus musculus [9]): 823.12 | Geometric mean (Mus musculus [4]): 768 | Geometric mean (Mus musculus [7]): 431 | Geometric mean (Mus musculus [8]): 716.57

CCCCCCCCCCCCCCCCCCCCCC(=O)OC(C)(C)C(=O)OCC(OC(C)=O)C1OC(O)C(NC(C)=O)C1OC(C)C(=O)N[C@@H](C)C(=O)NC(CCC(=O)O)C(N)=O (stereo not given in full)
Geometric mean (Mus musculus [10]): 303.6 | Geometric mean (Mus musculus [4]): 215.51 | Geometric mean (Mus musculus [7]): 543.06

CC(=O)NC1C(O)OC(COC(C)=O)C(OC(C)=O)C1O[C@H](C)C(=O)N[C@@H](C)C(=O)NC(CCC(=O)O)C(N)=O (stereo not given in full)
Geometric mean (Mus musculus [4]): 384 | Geometric mean (Mus musculus [7]): 4.36

CCCCCCCCCCCCCCCCCC(=O)OCC(OC(C)=O)C1OC(O)C(NC(C)=O)C1OC(C)C(=O)N[C@@H](C)C(=O)NC(CCC(=O)O)C(N)=O (stereo not given in full)
Geometric mean (Mus musculus [10]): 69.6 | Geometric mean (Mus musculus [2]): 215.51 | Geometric mean (Mus musculus [4]): 1408.52 | Geometric mean (Mus musculus [6]): 107.76 | Geometric mean (Mus musculus [7]): 28.12

CC(=O)NC1C(O)OC(C(COC(C)=O)OC(C)=O)C1OC(C)C(=O)N[C@@H](C)C(=O)NC(CCC(=O)O)C(N)=O (stereo not given in full)
Geometric mean (Mus musculus [9]): 13.08 | Geometric mean (Mus musculus [10]): 38.1 | Geometric mean (Mus musculus [4]): 271.53 | Geometric mean (Mus musculus [7]): 31.12 | Geometric mean (Mus musculus [8]): 113.49

CCCCCCCCCCCCCCCCCC(=O)NCC1OC(O)C(NC(C)=O)C(O[C@H](C)C(=O)N[C@@H](C)C(=O)NC(CCC(=O)O)C(N)=O)C1O (stereo not given in full)
Geometric mean (Mus musculus [4]): <3 | Geometric mean (Mus musculus [7]): <3

COC1OC(C(O)CO)C(OC(C)C(=O)N[C@@H](C)C(=O)NC(CCC(=O)O)C(N)=O)C1NC(C)=O (stereo not given in full)
Geometric mean (Mus musculus [4]): 10.7 | Geometric mean (Mus musculus [7]): 10.7

CCCCCCCCCCCCCCCCCC(=O)OCC1OC(O)C(NC(C)=O)C(O[C@H](C)C(=O)N[C@@H](C)C(=O)NC(CCC(=O)O)C(N)=O)C1O (stereo not given in full)
Geometric mean (Mus musculus [4]): 995.97 | Geometric mean (Mus musculus [7]): 271.53

CC(=O)NCC1OC(O)C(NC(C)=O)C(O[C@H](C)C(=O)N[C@@H](C)C(=O)NC(CCC(=O)O)C(N)=O)C1O (stereo not given in full)
Geometric mean (Mus musculus [4]): 7.78 | Geometric mean (Mus musculus [7]): 6.17
